Entries after “also recorded” stand apart in the source; their conditions may differ. Read-outs that look alike come from different tables or passages of the source. One block for each compound: values may come before it.
Experiments:
NR1 knock-down mice = conditions: cited from earlier work
hM1 [1] = biological target: T1, hM1 (Homo sapiens, UniProt P11229); assay type: cell-based; conditions: for M1 PAM activity in words (relative to 14 or comparators): hM1-CHO
T1 sequence (P11229 1-460): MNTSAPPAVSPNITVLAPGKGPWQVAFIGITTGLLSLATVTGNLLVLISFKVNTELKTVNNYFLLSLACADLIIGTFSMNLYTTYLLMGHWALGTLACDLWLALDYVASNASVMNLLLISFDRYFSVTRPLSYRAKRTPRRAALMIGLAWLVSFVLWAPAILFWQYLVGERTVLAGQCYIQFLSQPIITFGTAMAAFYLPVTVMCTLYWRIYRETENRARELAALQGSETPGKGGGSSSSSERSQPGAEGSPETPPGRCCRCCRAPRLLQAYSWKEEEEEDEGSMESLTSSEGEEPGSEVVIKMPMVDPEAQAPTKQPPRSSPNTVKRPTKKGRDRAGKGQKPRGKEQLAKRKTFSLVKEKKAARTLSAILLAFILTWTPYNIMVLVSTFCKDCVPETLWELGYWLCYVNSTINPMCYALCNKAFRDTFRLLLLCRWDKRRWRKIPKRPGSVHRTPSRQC
Summary of the method: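 Calcium mobilization in CHO cells expressing human M1, with a fixed EC20 concentration of acetylcholine present. Read-outs are EC50, pEC50 and ACh Max. Values are means of three independent experiments, each run in triplicate. Fold changes are expressed against a racemic reference compound.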

[2] = Metabolite identification studies; assay type: in vitro ADME
M4 = conditions: read-out: M4 EC50; selectivity; cited from earlier work
M2 = conditions: read-out: M2 EC50; selectivity; cited from earlier work
M5 = conditions: read-out: M5 EC50; selectivity; cited from earlier work
[3] = Predicted hepatic clearance, human; assay type: in vitro ADME
hM1 [4] = biological target: T1, hM1; conditions: reference compound, racemate of 7; cited from earlier work
M3 = conditions: read-out: M3 EC50; selectivity; cited from earlier work
M1 = conditions: cells and native systems; cited from earlier work
[5] = mice; cited from earlier work
[6] = rats; cited from earlier work
[7] = test system: cognitive deficits induced by risperidone; conditions: cited from earlier work
[8] = non-human primates; cited from earlier work

SMILES: Cn1cc(-c2ccc(Cn3cc(C(=O)N[C@H]4CCCC[C@@H]4O)c4c(F)cc(F)cc43)cn2)cn1 [compound 6]
Efficacy in NR1 knock-down mice (NR1 knock-down mice): robust efficacy

M1 PAM activity in words (relative to 14 or comparators) (hM1 [1]): retained reasonable M1 PAM activity
SMILES: NC1CCCCC1NC(=O)C1CN(Cc2ccc(-n3cccn3)cc2)c2ccccc2O1 (centres unmarked) [25e]

M1 PAM activity in words (relative to 14 or comparators) (hM1 [1]): equipotent to 14
SMILES: O=C(N[C@H]1CCCC[C@@H]1O)C1CN(Cc2ccc(-n3cccn3)nc2)c2ccccc2O1 (some centres unmarked) [compound 18]

M1 PAM activity in words (relative to 14 or comparators) (hM1 [1]): increase in M1 PAM potency
SMILES: O=C(N[C@H]1CCCC[C@@H]1O)C1CN(Cc2ccc(-n3cccc3)nc2)c2ccccc2O1 (some centres unmarked) [28j]

M1 PAM activity in words (relative to 14 or comparators) (hM1 [1]): equipotent to 14
SMILES: O=C(Nc1ncccc1O)C1CN(Cc2ccc(-n3cccn3)cc2)c2ccccc2O1 (centres unmarked) [25j]
Route of metabolism [2]: amide hydrolysis by esterases liberating 27

Fold increase in M1 PAM potency relative to 14 (hM1 [1]; relative to 14): ~7 fold
SMILES: O=C(N[C@H]1CCCC[C@@H]1O)C1CN(Cc2ccc(-n3cccn3)cc2)c2cccc(F)c2O1 (some centres unmarked) [compound 24]

Fold decrease in M1 PAM activity relative to 14 (hM1 [1]; relative to 14): ~ 3 fold
SMILES: O=C(N[C@H]1CCCC[C@@H]1O)C1CN(Cc2ccc(-n3cccn3)cc2)c2c(F)cccc2O1 (some centres unmarked) [compound 21]

Fold increase in M1 PAM potency relative to 14 (hM1 [1]; relative to 14): ~ 3 fold
SMILES: O=C(N[C@H]1CCCC[C@@H]1O)C1CN(Cc2ccc(-n3cccn3)cc2)c2cc(F)ccc2O1 (some centres unmarked) [compound 22]

M1 PAM activity in words (relative to 14 or comparators) (hM1 [1]): active
SMILES: Cn1nccc1-c1ccc(CN2CC(C(=O)N[C@H]3CCCC[C@@H]3O)Oc3ccccc32)cn1 (some centres unmarked) [28 k]

Fold loss in M1 PAM activity on deletion of the hydroxyl group on the pyran ring (hM1 [1]; relative to pyran homolog 25c): ~ 34 fold
SMILES: O=C(NC1CCOCC1)C1CN(Cc2ccc(-n3cccn3)cc2)c2ccccc2O1 (centres unmarked) [25d]

M1 PAM activity in words (relative to 14 or comparators) (hM1 [1]): retained reasonable M1 PAM activity
SMILES: O=C(N[C@H]1CCCCC1=O)C1CN(Cc2ccc(-n3cccn3)cc2)c2ccccc2O1 (some centres unmarked) [25f]

M1 PAM activity in words (relative to 14 or comparators) (hM1 [1]): essentially equipotent to 14
SMILES: O=C(N[C@H]1CCCC[C@@H]1O)C1Cc2ccccc2N(Cc2ccc(-n3cccn3)cc2)C1 (some centres unmarked) [compound 15]

SMILES: O=C(N[C@H]1CCCC[C@@H]1O)C1CN(Cc2ccc(-n3cccn3)cc2)c2ccccc2O1 (some centres unmarked) [compound 14]
Route of metabolism [2]: P450-mediated debenzylation to afford 26
EC50 (M4): > 30 µM
EC50 (M2): > 30 µM
EC50 (M5): > 30 µM
Predicted hepatic clearance CLhep, human [3]: 11.1 mL/min/kg
M1 pEC50 (hM1 [4]): 6.10 ± 0.13
EC50 (M3): > 30 µM

SMILES: O=C(N[C@H]1CCCC[C@@H]1O)[C@H]1CN(Cc2ccc(-n3cccn3)cc2)c2ccccc2O1 [compound 7]
M1 agonism (M1): devoid of M1 agonism; also recorded: devoid of agonist activity in native systems
Cholinergic toxicity [5]: devoid of cholinergic toxicity
Cholinergic toxicity [6]: devoid of cholinergic toxicity
Reversal of cognitive deficits induced by atypical antipsychotics [7]: reverse the cognitive deficits induced by atypical antipsychotics
Cholinergic toxicity [8]: devoid of cholinergic toxicity

M1 PAM activity in words (relative to 14 or comparators) (hM1 [1]): comparable activity
SMILES: O=C(N[C@H]1CCC[C@@H]1O)C1CN(Cc2ccc(-n3cccn3)cc2)c2ccccc2O1 (some centres unmarked) [25b]
